What follows are compounds tested on Plasmodium falciparum (assay: Antimalarial activity against Plasmodium falciparum FCR3/A2). Settings: FCR-3.
Assay type: functional, organism-based
In short: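 P. falciparum FCR-3/A2 clone cultured in vitro in 24-well plates across a wide concentration range of each compound. Compounds held as 10^-2 M DMSO stocks at -20 °C (stock, not final). Daily blood smears tracked parasite growth. IC50 (50% growth inhibition vs untreated control) came from linear regression of concentration–response data.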

| Structure (SMILES) | IC50 [nM] |
| --- | --- |
| CC1(C)CC[C@H](O)[C@]2(C)[C@H]3Cc4occc4[C@H]4C(=O)O[C@@H](C[C@@]12O)[C@@H]43 [CAESALMIN G] | > 10000 |
| COC(=O)[C@@H]1c2ccoc2C[C@H]2[C@H]1C[C@H](OC(C)=O)[C@@]1(O)C(C)(C)CC[C@H](OC(C)=O)[C@]21C [CAESALPININ E] | 6500 |
| CC(=O)O[C@H]1CC(C)(C)[C@]2(O)CC[C@H]3C(=O)c4ccoc4C[C@@H]3[C@@]2(C)[C@H]1OC(C)=O [NORCAESALPININ A] | 800 |
| CC(=O)O[C@H]1CC(C)(C)[C@]2(O)CCc3c(cc(O)c(C=O)c3C)[C@@]2(C)[C@H]1OC(C)=O [NORCAESALPININ C] | 5000 |
| CC(=O)O[C@H]1CCC(C)(C)[C@]2(O)C[C@H](O)[C@H]3C(=O)c4ccoc4C[C@@H]3[C@@]12C [NORCAESALPININ E] | 90 |
| CC(=O)O[C@H]1[C@@H](OC(C)=O)C(C)(C)[C@]2(O)CC[C@H]3C(=O)c4ccoc4C[C@@H]3[C@@]2(C)[C@H]1OC(C)=O [3-O-ACETYLNORCAESALPININ A] | 2000 |
| CC(=O)O[C@H]1C[C@@H](OC(C)=O)C(C)(C)[C@]2(O)CC[C@H]3C(=O)c4ccoc4C[C@@H]3[C@@]12C [NORCAESALPININ B] | 260 |
| CC(=O)O[C@H]1CC(C)(C)[C@]2(O)CCc3c(cc4occc4c3C)[C@@]2(C)[C@H]1OC(C)=O | 98 |
| COC(=O)[C@@H]1c2ccoc2C[C@H]2[C@H]1[C@@H](OC(C)=O)C[C@@]1(O)C(C)(C)CC[C@H](OC(C)=O)[C@]21C [ACETOXYBONDUCELLPIN C] | 600 |
| CC(=O)O[C@H]1C[C@@H](OC(C)=O)C(C)(C)[C@]2(O)CCc3c(cc4occc4c3C)[C@@]12C [CAESALDEKARINE] | 4000 |

Next, values leading:

| IC50 [nM] | Structure (SMILES) |
| --- | --- |
| 6500 | CC(=O)O[C@H]1[C@@H](OC(C)=O)C(C)(C)[C@]2(O)CCc3c(cc4occc4c3C)[C@@]2(C)[C@H]1OC(C)=O |
| 800 | CC(=O)O[C@H]1CCC(C)(C)[C@]2(O)[C@@H](OC(C)=O)[C@@H]3OC(=O)[C@@H]4c5ccoc5C[C@@H]([C@@H]34)[C@@]12C [CAESALPININ D] |
| 200 | C=C1c2ccoc2C[C@H]2[C@H]1CC[C@@]1(O)C(C)(C)[C@H](OC(C)=O)[C@H](OC(C)=O)[C@H](OC(C)=O)[C@]21C |
| 760 | C=C1c2ccoc2C[C@H]2[C@H]1CC[C@@]1(O)C(C)(C)[C@H](OC(C)=O)C[C@H](OC(C)=O)[C@]21C [CAESALPININ C] |
| 800 | CC(=O)O[C@H]1CCC(C)(C)[C@]2(O)C[C@@H]3OC(=O)[C@@H]4c5ccoc5C[C@@H]([C@@H]34)[C@@]12C [CAESALMIN B] |
| 650 | COC(=O)[C@@H]1c2ccoc2C[C@H]2[C@H]1C[C@H](OC(C)=O)[C@@]1(O)C(C)(C)CCC(=O)[C@]21C [CAESALPININ F] |

— ChEMBL document CHEMBL1158758, “Cassane- and norcassane-type diterpenes from Caesalpinia crista of Indonesia and their antimalarial activity against the growth of Plasmodium falciparum” (J Nat Prod, 2005)
